Activity calls are given as the source filed them. No cut-off for these calls is given here.
Assays:
Mus musculus [1] = test: Antidepressant activity in CD1 mouse assessed as decrease in immobility time at 1.25 mg/kg, sc measured after 15 mins by forced swim test relative to vehicle-treated control; assay type: functional, organism-based; design: dose 1.25 mg/kg
Mus musculus [2] = test: Antidepressant activity in CD1 mouse assessed as decrease in immobility time at 0.1 mg/kg, sc measured after 15 mins by forced swim test relative to vehicle-treated control; assay type: functional, organism-based; design: dose 0.1 mg/kg
Summary of the method: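 Mouse forced swim test scoring immobility time. The 5-HT1A-R antagonist was given alone at 0.1 mg/kg sc. Groups were compared with vehicle-treated mice, with 7–8 animals per group, and data are shown as means ± SEM.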

[3] = biological target: T1, 5-hydroxytryptamine receptor 1A (Homo sapiens, UniProt P08908); test: Displacement of [3H]8-OH-DPAT from human 5HT1A receptor expressed in HeLa cells after 30 mins; assay type: cell-based
T1 sequence (P08908 whole entry): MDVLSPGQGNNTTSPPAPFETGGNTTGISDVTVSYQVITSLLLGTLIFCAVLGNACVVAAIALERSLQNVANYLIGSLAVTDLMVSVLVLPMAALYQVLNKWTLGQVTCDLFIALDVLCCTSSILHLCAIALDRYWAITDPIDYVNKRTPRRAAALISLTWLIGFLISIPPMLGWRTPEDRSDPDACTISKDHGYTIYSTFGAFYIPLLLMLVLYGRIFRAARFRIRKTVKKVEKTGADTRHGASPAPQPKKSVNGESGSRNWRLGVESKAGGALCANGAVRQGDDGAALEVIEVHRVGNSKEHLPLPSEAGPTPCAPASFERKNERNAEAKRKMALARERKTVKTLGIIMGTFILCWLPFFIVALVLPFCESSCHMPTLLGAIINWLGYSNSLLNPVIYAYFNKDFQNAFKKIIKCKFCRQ
Summary of the method: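 pKi is derived from displacement of [3H]-8-OH-DPAT binding at human cloned 5-HT1A receptor. Values are means ± SEMs of 3–6 separate experiments.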

[4] = biological target: T2, Alpha-2C adrenergic receptor (Homo sapiens) (UniProt P18825); test: Agonist activity at human alpha2C adrenoceptor expressed in CHO cells assessed as extracellular acidification measured after 4 mins by cytosensor microphysiometric analysis relative to control; assay type: functional, cell-based
T2 sequence (whole entry): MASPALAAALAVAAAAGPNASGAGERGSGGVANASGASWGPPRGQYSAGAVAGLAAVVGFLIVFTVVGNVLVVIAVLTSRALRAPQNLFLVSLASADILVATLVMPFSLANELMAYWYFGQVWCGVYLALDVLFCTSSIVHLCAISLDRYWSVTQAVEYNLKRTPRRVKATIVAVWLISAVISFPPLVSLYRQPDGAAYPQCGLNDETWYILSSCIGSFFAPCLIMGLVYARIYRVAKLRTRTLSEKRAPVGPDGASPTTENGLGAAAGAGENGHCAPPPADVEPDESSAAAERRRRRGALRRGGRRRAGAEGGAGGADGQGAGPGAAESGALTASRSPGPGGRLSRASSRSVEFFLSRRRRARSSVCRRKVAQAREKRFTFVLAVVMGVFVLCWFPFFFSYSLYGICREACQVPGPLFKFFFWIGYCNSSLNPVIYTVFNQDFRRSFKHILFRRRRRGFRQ
Summary of the method: (§1)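 Binding and functional assays run on CHO cells expressing recombinant human α2-AR subtypes. Functional read-outs are agonist potency (pEC50) with intrinsic activity (ia), or antagonist pKb. Affinity is reported as pKi. Values are means ± SEMs of 3–6 separate experiments.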

[5] = biological target: T3, Alpha-2A adrenergic receptor (Homo sapiens) (UniProt P08913); details: CHO
T3 sequence (whole entry): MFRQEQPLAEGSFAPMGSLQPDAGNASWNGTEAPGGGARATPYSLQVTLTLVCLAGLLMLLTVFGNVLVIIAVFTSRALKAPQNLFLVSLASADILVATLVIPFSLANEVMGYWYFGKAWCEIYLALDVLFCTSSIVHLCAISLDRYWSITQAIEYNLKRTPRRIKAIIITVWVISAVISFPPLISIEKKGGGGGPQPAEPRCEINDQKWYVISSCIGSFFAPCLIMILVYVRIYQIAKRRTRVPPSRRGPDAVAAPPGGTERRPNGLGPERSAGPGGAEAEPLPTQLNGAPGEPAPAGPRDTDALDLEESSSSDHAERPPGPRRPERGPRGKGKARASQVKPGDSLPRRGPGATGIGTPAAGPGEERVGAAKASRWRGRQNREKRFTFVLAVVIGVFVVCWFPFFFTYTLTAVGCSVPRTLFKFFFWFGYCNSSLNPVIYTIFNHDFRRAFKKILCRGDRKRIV

[6] = biological target: T4, 5-hydroxytryptamine receptor 1A (Homo sapiens) (UniProt P08908); details: HeLa
T4 sequence (whole entry): T1 sequence (P08908 whole entry)

[7] = biological target: T5, Alpha-2B adrenergic receptor (Homo sapiens) (UniProt P18089); details: CHO
T5 sequence (whole entry): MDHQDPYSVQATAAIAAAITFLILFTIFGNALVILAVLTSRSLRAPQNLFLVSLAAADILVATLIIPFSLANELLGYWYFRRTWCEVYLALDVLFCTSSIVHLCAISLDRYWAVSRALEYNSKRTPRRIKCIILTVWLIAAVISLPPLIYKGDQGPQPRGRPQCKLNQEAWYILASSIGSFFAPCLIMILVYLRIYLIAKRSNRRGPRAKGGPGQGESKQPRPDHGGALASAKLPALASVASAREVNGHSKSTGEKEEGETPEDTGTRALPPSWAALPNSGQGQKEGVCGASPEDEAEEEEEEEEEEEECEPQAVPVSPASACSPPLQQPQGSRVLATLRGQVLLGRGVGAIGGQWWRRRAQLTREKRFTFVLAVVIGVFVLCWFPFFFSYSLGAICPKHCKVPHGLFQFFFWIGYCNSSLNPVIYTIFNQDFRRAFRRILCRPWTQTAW

Mus musculus [8] = test: Effect on morphine-dependence in CD1 mouse assessed as decrease in naloxone-precipitated rearing at 0.025 mg/kg, ip administered acutely 15 mins prior to naloxone challenge relative to vehicle-treated control; assay type: functional, organism-based; design: dose 0.025 mg/kg
Summary of the method: (§2)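 Expression of morphine dependence in mice, tested with a single acute ip dose (racemate 0.05 mg/kg, enantiomers 0.025 mg/kg). Withdrawal was precipitated by naloxone in control and morphine-treated mice. Scored signs were jumping frequency and somatic signs (rearing, forepaw tremors, teeth chatter). Groups were compared with vehicle and with the morphine group.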

Mus musculus [9] = test: Effect on morphine-dependence in CD1 mouse assessed as decrease in naloxone-precipitated rearing at 0.025 mg/kg, ip administered chronically 15 mins prior to each morphine challenge relative to vehicle-treated control; assay type: functional, organism-based; design: dose 0.025 mg/kg
Summary of the method: as §2, with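 “Acquisition” for “Expression”, “repeated” for “a single acute”, “dosing” for “dose”, “naloxone.” for “naloxone in control and morphine-treated mice.”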

Mus musculus [10] = test: Effect on morphine-dependence in CD1 mouse assessed as decrease in naloxone-precipitated forepaw tremors at 0.025 mg/kg, ip administered chronically 15 mins prior to each morphine challenge relative to vehicle-treated control; assay type: functional, organism-based; design: dose 0.025 mg/kg
Summary of the method: as §2, with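 “Acquisition” for “Expression”, “repeated” for “a single acute”, “dosing” for “dose”, “naloxone.” for “naloxone in control and morphine-treated mice.”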

Mus musculus [11] = test: Antidepressant activity in CD1 mouse assessed as decrease in immobility time at 0.025 mg/kg, ip administered 15 mins prior to coadministration with yohimbine measured after 15 mins by forced swim test relative to vehicle-treated control; assay type: functional, organism-based; design: dose 0.025 mg/kg
Summary of the method: (§3)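 Forced swimming test in mice using 0.025 mg/kg ip test dose. It was combined with the 5-HT1A antagonist WAY 100635 (0.1 mg/kg, sc) or with the α2 antagonist yohimbine (1.250 mg/kg, ip). Each antagonist was also given alone. Immobility time is the read-out, given as means ± SEMs of 7–8 animals.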

Mus musculus [12] = test: Effect on morphine-dependence in CD1 mouse assessed as decrease in naloxone-precipitated jumping at 0.025 mg/kg, ip administered acutely 15 mins prior to naloxone challenge relative to vehicle-treated control; assay type: functional, organism-based; design: dose 0.025 mg/kg; summary of the method: as §2
[13] = biological target: T6, Alpha-2A adrenergic receptor (Homo sapiens, UniProt P08913); test: Displacement of [3H]RX821002 from human alpha2A adrenoceptor expressed in CHO cells after 30 mins by scintillation counting; assay type: cell-based; summary of the method: as §1
T6 sequence (P08913 whole entry): T3 sequence (whole entry)

Mus musculus [14] = test: Effect on morphine-dependence in CD1 mouse assessed as decrease in naloxone-precipitated jumping at 0.025 mg/kg, ip administered chronically 15 mins prior to each morphine challenge relative to vehicle-treated control; assay type: functional, organism-based; design: dose 0.025 mg/kg
Summary of the method: as §2, with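 “Acquisition” for “Expression”, “repeated” for “a single acute”, “dosing” for “dose”, “naloxone.” for “naloxone in control and morphine-treated mice.”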

Mus musculus [15] = test: Antidepressant activity in CD1 mouse assessed as decrease in immobility time at 0.025 mg/kg, ip administered 30 mins prior to coadministration with WAY100635 measured after 15 mins by forced swim test relative to vehicle-treated control; assay type: functional, organism-based; design: dose 0.025 mg/kg; summary of the method: as §3
[16] = biological target: T7, Alpha-2C adrenergic receptor (Homo sapiens, UniProt P18825); test: Agonist activity at human alpha2C adrenoceptor expressed in CHO cells assessed as extracellular acidification measured after 4 mins by cytosensor microphysiometric analysis; assay type: functional, cell-based; summary of the method: as §1
T7 sequence (P18825 whole entry): T2 sequence (whole entry)

[17] = biological target: T7, Alpha-2C adrenergic receptor; test: Displacement of [3H]RX821002 from human alpha2C adrenoceptor expressed in CHO cells after 30 mins by scintillation counting; assay type: cell-based; summary of the method: as §1
Mus musculus [18] = test: Effect on morphine-dependence in CD1 mouse assessed as decrease in naloxone-precipitated teeth chatter at 0.025 mg/kg, ip administered acutely 15 mins prior to naloxone challenge relative to vehicle-treated control; assay type: functional, organism-based; design: dose 0.025 mg/kg; summary of the method: as §2
Mus musculus [19] = test: Effect on morphine-dependence in CD1 mouse assessed as decrease in naloxone-precipitated forepaw tremors at 0.025 mg/kg, ip administered acutely 15 mins prior to naloxone challenge relative to vehicle-treated control; assay type: functional, organism-based; design: dose 0.025 mg/kg; summary of the method: as §2
Mus musculus [20] = test: Effect on morphine-dependence in CD1 mouse assessed as decrease in naloxone-precipitated teeth chatter at 0.025 mg/kg, ip administered chronically 15 mins prior to each morphine challenge relative to vehicle-treated control; assay type: functional, organism-based; design: dose 0.025 mg/kg
Summary of the method: as §2, with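 “Acquisition” for “Expression”, “repeated” for “a single acute”, “dosing” for “dose”, “naloxone.” for “naloxone in control and morphine-treated mice.”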

[21] = biological target: T8, Alpha-2B adrenergic receptor (Homo sapiens, UniProt P18089); test: Agonist activity at human alpha2B adrenoceptor expressed in CHO cells assessed as extracellular acidification measured after 4 mins by cytosensor microphysiometric analysis
T8 sequence (P18089 whole entry): T5 sequence (whole entry)

[22] = biological target: T8, Alpha-2B adrenergic receptor; test: Displacement of [3H]RX821002 from human alpha2B adrenoceptor expressed in CHO cells after 30 mins by scintillation counting; assay type: cell-based; summary of the method: as §1

## COC(=O)[C@@H]1[C@H]2C[C@H]3c4[nH]c5ccccc5c4CCN3C[C@@H]2CC[C@@H]1O
Mus musculus [1]
  Activity: inactive
Mus musculus [2]
  Activity: inactive

## C=CCc1ccccc1O[C@H](C)C1=NCCN1
[3]
  Ki: > 10000 nM
[4]
  Intrinsic activity: 0.5
[5]
  pKb: 7.4
[6]
  pD2: < 5
[7]
  pEC50: inactive

## C[C@H](Oc1ccccc1CC1CC1)C1=NCCN1
[3]
  Ki: 5.75 nM
Mus musculus [8]
  Activity: Active
[4]
  Intrinsic activity: 0.85
Mus musculus [9]
  Activity: Active
Mus musculus [10]
  Activity: Active
Mus musculus [11]
  Activity: inactive
Mus musculus [12]
  Activity: Active
[13]
  Ki: 41.7 nM
Mus musculus [14]
  Activity: Active
Mus musculus [15]
  Activity: inactive
[16]
  EC50: 2 nM
[17]
  Ki: 275 nM
Mus musculus [18]
  Activity: Active
Mus musculus [19]
  Activity: Active
Mus musculus [20]
  Activity: Active
[21]
  EC50: 1580 nM
[22]
  Ki: 407 nM

## CC(Oc1c(Cl)cccc1Cl)C1=NCCN1 (stereo not given) [LOFEXIDINE]
[3]
  Ki: 126 nM

From ChEMBL document CHEMBL2086372 (ACS Med Chem Lett, 2012)
